Reference: PMC8828683 (Stem Cell Reports, 2022)

Key:
Type in all cases: cell-based, human
NTERA-2 ECC [1] = test: Live cells / PCD by FACS of nonpermeabilized cells stained with annexin-V and PI
Summary of the method: (§1)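 Cells were seeded so that vehicle wells stayed subconfluent, then treated with a range of test compound concentrations for 4 days. Without permeabilization, they were stained with annexin-V-FITC and propidium iodide and analysed by flow cytometry. Double-negative cells (Q3) were scored as live and Q1+Q2 as programmed death. Vehicle was set to 100% viable and 0% dead. Results are the mean of three independent assays with SEM; group averages and ratios are derived from the IC50s.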

[2] = tested on: HFF-1 normal skin fibroblast; test: as above; conditions: Homo sapiens, HFF-1, read-out: IC50 Live Cells
Summary of the method: as §1

NTERA-2 ECC [3] = test: Cells with <2N DNA by FACS of permeabilized cells stained with PI; conditions: Homo sapiens, NTERA2, read-out: IC50 DNA (50% of cells with <2N DNA)
Summary of the method: (§2)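 Cells were exposed to a range of test compound concentrations alongside vehicle (DMSO) controls. They were then permeabilized, stained with propidium iodide, and DNA content was read by flow cytometry. IC50 is the concentration at which 50% of cells hold <2N DNA, from 3 independent repetitions with SEM. Line averages and differentiated/pluripotent ratios are derived from these IC50s. NTERA-2 was also run as a time course at 5 μM, normalized to vehicle at each time point.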

[4] = tested on: HFF-1 normal skin fibroblast; test: as above; conditions: Homo sapiens, HFF-1, read-out: IC50 DNA (50% of cells with <2N DNA)
Summary of the method: as §2

## Cc1cccc(/C=N/Nc2cc(N3CCOCC3)nc(OCCc3ccccn3)n2)c1 [Apilimod]
NTERA-2 ECC [1]; Homo sapiens, NTERA2, 96 h, read-out: IC50 Live Cells
  IC50: 200 nM
NTERA-2 ECC [1]; NTERA-2 cells
  Effectiveness relative to WX8: about 10 times
[2]
  IC50: > 10000 nM
NTERA-2 ECC [3]
  IC50: 400 nM
[4]
  IC50: > 10000 nM
